Test results taken from ChEMBL document CHEMBL1123658, “1-(2-pyridinyl)piperazine derivatives with antianaphylactic, antibronchospastic, and mast cell stabilizing activities” (J Med Chem, 1987).

Columns and labels:
[1] = system: Rattus norvegicus; assay: Inhibition of mast cell degranulation was assessed in female albino rats at a dose of 61 umol/kg iv; assay type: functional
[2] = In vivo toxic effect was determined in mouse after intraperitoneal administration with 10% aqueous acacia gum; value ranges from 0.96-10.62; assay type: toxicity, organism-based; details: ip
Method in brief: (§1)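 Female albino mice (20-30 g), 10 animals per dose, dosed intraperitoneally with compound in solution or suspension; compounds tested as salts unless noted. Mortality was recorded over 7 days.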

[3] = In vivo toxic effect was determined in mouse after oral administration with 10% aqueous acacia gum; value ranges from 1.79-2.41; assay type: toxicity, organism-based
Method in brief: (§2)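 Female albino mice, 20-30 g. Compound given orally as solution or suspension in 10% aqueous acacia gum, 10 animals per dose. Deaths recorded over 7 days.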

[4] = system: Rattus norvegicus; assay: Inhibition of mast cell degranulation was assessed in female albino rats at a dose of 2 umol/kg iv; assay type: functional
[5] = system: Cavia porcellus; assay: Antibronchospatic activity determined by histamine stimulated bronchospasm inhibition in guinea pigs after(i.v.) administration; assay type: functional, Bronchiole
Method in brief: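 Guinea pigs, Konzett–Rössler preparation. Bronchospasm was induced with histamine. Compound was given iv (1 mL/kg) 1 min before the agonist, dissolved in saline or saline with slight excess HCl or CH3SO3H (pH 3.5–4). Three doses were tested in duplicate, chosen to give 20–90% inhibition. ID75 was read graphically from log dose–response curves.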

[6] = system: Rattus norvegicus; assay: Rat PCA Test(50% inhibition of spot areas)in the female albino rats after oral administration in 10% aqueous acacia gum; value ranges from 1.7-2.4; assay type: functional; details: read-out: ID50 (the source's name)
Method in brief: (§3)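 Female rats (200-250 g) were passively sensitized by ventral intradermal anti-egg-albumin antiserum. This was raised in rats by intramuscular 1% egg albumin plus ip H. pertussis vaccine, with serum taken at 12 days. After 24 h, groups of 10 were dosed orally with compound or vehicle (10 mL/kg). At 60 min, iv challenge used 0.3% egg albumin with 1% Evans blue. Blued areas were measured after 30 min.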

[7] = In vivo toxic effect was determined in mouse after intraperitoneal administration with 10% aqueous acacia gum; value ranges from 0.29-0.42; assay type: toxicity, organism-based; details: ip; method in brief: as §1
[8] = In vivo toxic effect was determined in mouse after oral administration with 10% aqueous acacia gum; value ranges from 0.50-0.68; assay type: toxicity, organism-based
[9] = system: Rattus norvegicus; assay: Rat PCA Test(50% inhibition of spot areas)in the female albino rats after (ip) administration in 10% aqueous acacia gum; assay type: functional; details: read-out: ID50 (the source's name)
Method in brief: (§4)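 Female albino rats (200–250 g) received intradermal ventral injections of rat anti-egg-albumin antiserum; donors were raised with egg albumin im plus H. pertussis ip, and serum was taken at 12 days. 24 h later, compound was given ip in 10% acacia gum (10 mL/kg), 10 rats/group. Challenge 30 min later was iv 0.3% egg albumin plus 1% Evans blue. Blued areas were measured 30 min after challenge.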

[10] = In vivo toxic effect was determined in mouse after intraperitoneal administration with 10% aqueous acacia gum; value ranges from 1.41-3.07; assay type: toxicity, organism-based; details: ip; method in brief: as §1
[11] = In vivo toxic effect was determined in mouse after oral administration with 10% aqueous acacia gum; value ranges from 3.02-4.51; assay type: toxicity, organism-based; method in brief: as §2
[12] = system: Rattus norvegicus; assay: Rat PCA Test(50% inhibition of spot areas)in the female albino rats after ip administration in 10% aqueous acacia gum; assay type: functional; details: read-out: ID50 (the source's name)
Method in brief: (§5)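 Antiserum came from female rats given 1% egg albumin in 0.9% NaCl intramuscularly plus Haemophilus pertussis vaccine (2 × 10^10 organisms) intraperitoneally, and was collected 12 days later. Recipient rats (200-250 g) got it intradermally at a ventral site. After 24 h, groups of 10 received vehicle or compound ip. At 30 min they were challenged iv with 0.3% egg albumin plus 1% Evans blue. Blued skin areas were measured 30 min later.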

[13] = In vivo toxic effect was determined in mouse after intraperitoneal administration with 10% aqueous acacia gum; value ranges from 0.63-1.05; assay type: toxicity, organism-based; details: ip; method in brief: as §1
[14] = system: Rattus norvegicus; assay: Rat PCA Test(50% inhibition of spot areas)in the female albino rats after (ip) administration in 10% aqueous acacia gum; value ranges from 114-198; assay type: functional; details: read-out: ID50 (the source's name); method in brief: as §4
[15] = In vivo toxic effect was determined in mouse after intraperitoneal administration with 10% aqueous acacia gum; value ranges from 0.85-1.18; assay type: toxicity, organism-based; details: ip; method in brief: as §1
[16] = In vivo toxic effect was determined in mouse after oral administration with 10% aqueous acacia gum; value ranges from 0.68-1.24; assay type: toxicity, organism-based; method in brief: as §2
[17] = system: Rattus norvegicus; assay: Rat PCA Test(50% inhibition of spot areas)in the female albino rats after (ip) administration in 10% aqueous acacia gum; value ranges from 22-195; assay type: functional; details: read-out: ID50 (the source's name); method in brief: as §4
[18] = system: Rattus norvegicus; assay: Rat PCA Test(50% inhibition of spot areas)in the female albino rats after oral administration in 10% aqueous acacia gum; assay type: functional; details: read-out: ID50 (the source's name); method in brief: as §3
[19] = In vivo toxic effect was determined in mouse after intraperitoneal administration with 10% aqueous acacia gum; value ranges from 0.72-1.40; assay type: toxicity, organism-based; details: ip; method in brief: as §1
[20] = In vivo toxic effect was determined in mouse after oral administration with 10% aqueous acacia gum; value ranges from 1.35-1.88; assay type: toxicity, organism-based; method in brief: as §2
[21] = system: Rattus norvegicus; assay: Rat PCA Test(50% inhibition of spot areas)in the female albino rats after (ip) administration in 10% aqueous acacia gum; value ranges from 328-1350; assay type: functional; details: read-out: ID50 (the source's name); method in brief: as §4
[22] = In vivo toxic effect was determined in mouse after intraperitoneal administration with 10% aqueous acacia gum; value ranges from 3.67-6.20; assay type: toxicity, organism-based; details: ip; method in brief: as §1
[23] = In vivo toxic effect was determined in mouse after oral administration with 10% aqueous acacia gum; value ranges from 0.84-1.62; assay type: toxicity, organism-based; method in brief: as §2
[24] = In vivo toxic effect was determined in mouse after intraperitoneal administration with 10% aqueous acacia gum; value ranges from 0.43-0.73; assay type: toxicity, organism-based; details: ip; method in brief: as §1
[25] = In vivo toxic effect was determined in mouse after intraperitoneal administration with 10% aqueous acacia gum; value ranges from 0.40-1.72; assay type: toxicity, organism-based; details: ip; method in brief: as §1
[26] = In vivo toxic effect was determined in mouse after oral administration with 10% aqueous acacia gum; value ranges from 0.67-1.21; assay type: toxicity, organism-based; method in brief: as §2
[27] = system: Rattus norvegicus; assay: Inhibition of mast cell degranulation was assessed in female albino rats at a dose of 29 umol/kg iv; assay type: functional
[28] = system: Rattus norvegicus; assay: Rat PCA Test(50% inhibition of spot areas)in the female albino rats after (ip) administration in 10% aqueous acacia gum; value ranges from 57-105; assay type: functional; details: read-out: ID50 (the source's name); method in brief: as §4
[29] = In vivo toxic effect was determined in mouse after intraperitoneal administration with 10% aqueous acacia gum; value ranges from 1.73-3.04; assay type: toxicity, organism-based; details: ip; method in brief: as §1
[30] = In vivo toxicity in mouse after oral administration with 10% aqueous acacia gum; assay type: organism-based; method in brief: as §2
[31] = system: Rattus norvegicus; assay: Rat PCA Test(50% inhibition of spot areas)in the female albino rats after (ip) administration in 10% aqueous acacia gum; value ranges from 20-94; assay type: functional; details: read-out: ID50 (the source's name); method in brief: as §4
[32] = system: Mus musculus; assay: In vivo toxic effect was determined in mouse after intraperitoneal administration with 10% aqueous acacia gum; NA means poorly absorbed; assay type: toxicity, organism-based; details: ip; method in brief: as §1
[33] = system: Rattus norvegicus; assay: Inhibition of mast cell degranulation was assessed in female albino rats at a dose of 45 umol/kg iv; assay type: functional
[34] = system: Rattus norvegicus; assay: Rat PCA Test(50% inhibition of spot areas)in the female albino rats after (ip) administration in 10% aqueous acacia gum; value ranges from 24-51; assay type: functional; details: read-out: ID50 (the source's name); method in brief: as §4
[35] = system: Rattus norvegicus; assay: Rat PCA Test(50% inhibition of spot areas)in the female albino rats after oral administration in 10% aqueous acacia gum; value ranges from 13-117; assay type: functional; details: read-out: ID50 (the source's name); method in brief: as §3
[36] = In vivo toxic effect was determined in mouse after oral administration with 10% aqueous acacia gum; value ranges from 2.50-3.50; assay type: toxicity, organism-based; method in brief: as §2
[37] = In vivo toxic effect was determined in mouse after intraperitoneal administration with 10% aqueous acacia gum; value ranges from 1-1.40; assay type: toxicity, organism-based; details: ip; method in brief: as §1
[38] = In vivo toxic effect was determined in mouse after intraperitoneal administration with 10% aqueous acacia gum; value ranges from 0.72-1.13; assay type: toxicity, organism-based; details: ip; method in brief: as §1
[39] = system: Rattus norvegicus; assay: Rat PCA Test(50% inhibition of spot areas)in the female albino rats after (ip) administration in 10% aqueous acacia gum;Value ranges from (81-186); assay type: functional; details: read-out: ID50 (the source's name); method in brief: as §5
[40] = In vivo toxic effect was determined in mouse after intraperitoneal administration with 10% aqueous acacia gum; value ranges from 5.14-9.14; assay type: toxicity, organism-based; details: ip; method in brief: as §1
[41] = system: Rattus norvegicus; assay: Rat PCA Test(50% inhibition of spot areas)in the female albino rats after (ip) administration in 10% aqueous acacia gum; value ranges from 25-150; assay type: functional; details: read-out: ID50 (the source's name); method in brief: as §4
[42] = In vivo toxic effect was determined in mouse after intraperitoneal administration with 10% aqueous acacia gum; value ranges from 0.29-0.60; assay type: toxicity, organism-based; details: ip; method in brief: as §1
[43] = In vivo toxic effect was determined in mouse after oral administration with 10% aqueous acacia gum; value ranges from 0.86-1.66; assay type: toxicity, organism-based; method in brief: as §2

## Nc1ccccc1NC(=O)CCN1CCN(c2ccccn2)CC1
[1]
  inhibition in vivo at 61 µmol/kg: 26%
[2]
  LD50: 3200 µmol/kg
[3]
  LD50: 2080 µmol/kg

## CN1CCC(=C2c3ccccc3CC(=O)c3sccc32)CC1 [KETOTIFEN]
[4]
  inhibition in vivo at 2 µmol/kg: 22%
[5]
  ID75: 0.0015 µM/kg
[6]
  ED50: 2 µmol/kg
[7]
  LD50: 350 µmol/kg
[8]
  LD50: 580 µmol/kg

## Cl.Cl.O=C(CCN1CCN(c2ccccn2)CC1)Nc1ccccc1[N+](=O)[O-]
[5]
  ID75: 0.58 µM/kg
[9]
  ED50: > 230 µmol/kg
[10]
  LD50: 2080 µmol/kg
[11]
  LD50: 3700 µmol/kg

## Cc1c(C)c(C(=O)NCCN2CCN(c3ccccn3)CC2)c(C)c(C)c1N
[5]
  ID75: 8.39 µM/kg
[12]
  ED50: > 236 µmol/kg
[13]
  LD50: 710 µmol/kg

## Cl.Nc1cccc(NC(=O)CCN2CCN(c3ccccn3)CC2)c1
[5]
  ID75: 0.61 µM/kg
[14]
  ED50: 148 µmol/kg
[15]
  LD50: 900 µmol/kg
[16]
  LD50: 850 µmol/kg

## Cc1ccccc1NC(=O)CCN1CCN(c2ccccn2)CC1
[5]
  ID75: 0.47 µM/kg
[17]
  ED50: 65 µmol/kg
[18]
  ED50: > 96 µmol/kg
[19]
  LD50: 1010 µmol/kg
[20]
  LD50: 1580 µmol/kg

## CCOC(=O)CCN1CCN(c2ccccn2)CC1.Cl.Cl
[5]
  ID75: 7.03 µM/kg
[21]
  ED50: 665 µmol/kg
[22]
  LD50: 5080 µmol/kg

## Cl.Cl.O=C(CCN1CCN(c2ccccn2)CC1)Nc1cccc(C(F)(F)F)c1
[5]
  ID75: 0.65 µM/kg
[9]
  ED50: > 55 µmol/kg
[23]
  LD50: 1170 µmol/kg
[24]
  LD50: 560 µmol/kg

## Cl.Cl.O=C(CCN1CCN(c2ccccn2)CC1)Nc1ccc([N+](=O)[O-])cc1
[5]
  ID75: 0.94 µM/kg
[25]
  LD50: 470 µmol/kg
[26]
  LD50: 810 µmol/kg

## CC(=O)c1ccccc1NC(=O)CCN1CCN(c2ccccn2)CC1.Cl.Cl
[27]
  inhibition in vivo at 29 µmol/kg: 0%
[5]
  ID75: 0.89 µM/kg
[28]
  ED50: 77 µmol/kg
[18]
  ED50: > 230 µmol/kg
[29]
  LD50: 2300 µmol/kg
[30]
  LD50: > 6910 µmol/kg

## Br.CC(=O)c1ccc(NC(=O)CCN2CCN(c3ccc(Br)cn3)CC2)cc1
[31]
  ED50: 43 µmol/kg
[18]
  ED50: > 230 µmol/kg
[30]
  LD50: > 7000 µmol/kg
[32]
  LD50: Not Active

## CC1CN(c2ccccn2)CCN1CCC(=O)Nc1ccc(N)cc1.Cl (centres undefined)
[33]
  inhibition in vivo at 45 µmol/kg: 14%
[5]
  ID75: 0.59 µM/kg
[34]
  ED50: 35 µmol/kg
[35]
  ED50: 92 µmol/kg
[36]
  LD50: 2970 µmol/kg
[37]
  LD50: 1190 µmol/kg

## Cc1cccc(C)c1NC(=O)CN1CCN(c2ccccn2)CC1
[5]
  ID75: >24 µM/kg
[38]
  LD50: 900 µmol/kg
[39]
  ED50: 123 µmol/kg

## CCOC(=O)CC(C)N1CCN(c2ccccn2)CC1.Cl.Cl (centres undefined)
[5]
  ID75: 4.14 µM/kg
[9]
  ED50: > 857 µmol/kg
[40]
  LD50: 6850 µmol/kg

## CC1CN(c2ccccn2)CCN1CCC(=O)Nc1ccc([N+](=O)[O-])cc1.Cl.Cl (centres undefined)
[41]
  ED50: 61 µmol/kg
[42]
  LD50: 420 µmol/kg
[43]
  LD50: 1200 µmol/kg
